Results reported in ChEMBL document CHEMBL4765230, “Discovery of Orally Efficacious Phosphoinositide 3-Kinase δ Inhibitors with Improved Metabolic Stability” (J Med Chem, 2016).

How the values were obtained:
[1] = Clearance in rat at 1 mg/kg, iv; type: ADME, organism-based; settings: in vivo
[2] = target: T1, Phosphatidylinositol 4,5-bisphosphate 3-kinase catalytic subunit delta isoform (Homo sapiens, UniProt O00329); test: Inhibition of PI3Kdelta in human whole blood assessed as reduction in anti-FCepsilonR1 mAb-stimulated basophil activation preincubated for 60 mins followed by anti-FCepsilonR1 mAb stimulation and measured after 25 mins by flow cytometry analysis; type: tissue-based
T1 sequence (O00329 whole entry): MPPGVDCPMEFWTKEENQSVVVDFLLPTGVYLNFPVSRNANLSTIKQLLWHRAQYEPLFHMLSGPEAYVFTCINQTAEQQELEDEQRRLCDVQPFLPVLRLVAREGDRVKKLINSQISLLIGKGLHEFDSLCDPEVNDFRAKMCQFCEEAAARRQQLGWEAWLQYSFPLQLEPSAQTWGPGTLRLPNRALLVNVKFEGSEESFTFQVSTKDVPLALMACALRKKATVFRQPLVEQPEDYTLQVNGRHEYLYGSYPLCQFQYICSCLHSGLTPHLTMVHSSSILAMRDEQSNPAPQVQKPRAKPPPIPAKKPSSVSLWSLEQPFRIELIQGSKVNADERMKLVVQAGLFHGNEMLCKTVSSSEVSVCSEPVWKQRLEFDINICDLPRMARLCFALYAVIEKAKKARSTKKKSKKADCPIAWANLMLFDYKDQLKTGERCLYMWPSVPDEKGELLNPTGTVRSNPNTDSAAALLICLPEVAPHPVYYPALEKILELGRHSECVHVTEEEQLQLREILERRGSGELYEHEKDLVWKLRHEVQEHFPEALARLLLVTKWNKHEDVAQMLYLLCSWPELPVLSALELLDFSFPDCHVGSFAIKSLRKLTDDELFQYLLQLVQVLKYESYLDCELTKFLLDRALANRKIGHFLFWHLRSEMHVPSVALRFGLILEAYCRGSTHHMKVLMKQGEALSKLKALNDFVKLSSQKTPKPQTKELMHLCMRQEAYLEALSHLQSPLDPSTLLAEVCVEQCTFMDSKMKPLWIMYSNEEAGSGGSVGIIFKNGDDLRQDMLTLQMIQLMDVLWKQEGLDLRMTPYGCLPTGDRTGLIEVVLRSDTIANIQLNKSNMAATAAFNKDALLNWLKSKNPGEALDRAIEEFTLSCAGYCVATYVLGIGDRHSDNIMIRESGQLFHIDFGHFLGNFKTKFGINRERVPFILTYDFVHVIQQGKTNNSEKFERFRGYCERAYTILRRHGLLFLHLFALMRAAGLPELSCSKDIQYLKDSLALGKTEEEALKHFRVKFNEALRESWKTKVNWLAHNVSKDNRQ

[3] = Chemical stability of the compound at pH 2 phosphate buffer assessed as time required for 50% hydrolytic degradation at 100 ug/ml and 40 degreeC by UPLC-UV analysis; type: physicochemical; settings: dose 100 µg/ml, read-out: Time (converted)
Summary of the method: (§1)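 Compound diluted from acetonitrile or DMSO stock to 100 μg/mL final in 50 mM phosphate buffer, pH 2 (or pH 7), ionic strength 0.15 M NaCl, 40 °C in autosampler. Timed injections analysed by reverse-phase UPLC-UV (220 nm); pseudo-first-order kobs from ln c vs time; t50 and t90 calculated.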

[4] = Chemical stability of the compound at pH 2 phosphate buffer assessed as time required for 90% hydrolytic degradation at 100 ug/ml and 40 degreeC by UPLC-UV analysis; type: physicochemical; settings: in the assay text read “10% hydrolytic degradation” for “90% hydrolytic degradation”, dose 100 µg/ml; summary of the method: as §1
[5] = target: T1, Phosphatidylinositol 4,5-bisphosphate 3-kinase catalytic subunit delta isoform; test: Inhibition of PI3K p110delta in human basophil assessed as reduction in anti-FCepsilonR1 mAb-stimulated basophil activation preincubated for 60 mins followed by anti-FCepsilonR1 mAb stimulation and measured after 25 mins by flow cytometry analysis
[6] = target: Phosphatidylinositol 4,5-bisphosphate 3-kinase catalytic subunit gamma isoform (Homo sapiens, UniProt P48736); test: Inhibition of PI3K p110gamma in human basophil assessed as reduction in fMLP-induced basophil activation in presence of 25% serum by flow cytometry analysis; type: tissue-based
Summary of the method: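 Basophil activation via fMLP (p110γ) in 25% serum or in isolated WBCs in low serum, with increasing compound concentrations. Anti-CD63-FITC/anti-CCR3-PE staining; ≥150 (25% serum) or ≥75 (low serum) CCR3-high basophils gated; % CD63-positive normalized to 0.3% DMSO vehicle; concentration corrected for reagent dilution.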

[7] = Oral bioavailability in Sprague-Dawley rat at 5 mg/kg measured over 24 hrs by LC/MS/MS analysis; type: ADME, organism-based; settings: in vivo
Summary of the method: (§2)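 Intravenous 1 mg/kg and oral 5 mg/kg doses. Vehicle: 5% ethanol/55% PEG 400/40% water for rats and dogs; 5% ethanol/22% PEG 400/73% water for cynomolgus; 5% ethanol/25% PEG 400/70% water for rhesus. Half-life and MRT from iv; mean ± SD, n = 3 per route.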

[8] = Volume of distribution at steady state in Beagle dog at 1 mg/kg, iv measured over 24 hrs by LC/MS/MS analysis; type: ADME, organism-based, Canis lupus familiaris; settings: in vivo, read-out: Vdss
Summary of the method: (§3)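 Single intravenous dose of 1 mg/kg. Vehicles: rats and dogs 5% ethanol/55% PEG 400/40% water; cynomolgus monkeys 5% ethanol/22% PEG 400/73% water; rhesus monkeys 5% ethanol/25% PEG 400/70% water. Plasma concentration–time data gave Vss and iv half-life. Reported as mean ± SD, n = 3.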

[9] = MRT in Beagle dog at 1 mg/kg, iv measured over 24 hrs by LC/MS/MS analysis; type: ADME, organism-based, Canis lupus familiaris; settings: in vivo; summary of the method: as §2
[10] = Volume of distribution at steady state in cynomolgus monkey at 1 mg/kg, iv measured over 24 hrs by LC/MS/MS analysis; type: ADME, organism-based, Macaca fascicularis; settings: in vivo, read-out: Vdss; summary of the method: as §3
[11] = Terminal half life in cynomolgus monkey at 1 mg/kg, iv measured over 24 hrs by LC/MS/MS analysis; type: ADME, organism-based, Macaca fascicularis; settings: in vivo, read-out: beta t1/2 (converted); summary of the method: as §3
[12] = target: T1, Phosphatidylinositol 4,5-bisphosphate 3-kinase catalytic subunit delta isoform; test: Inhibition of PI3Kdelta in human whole blood assessed as inhibition of BCR-induced B-cell activation
[13] = tested on: Rattus norvegicus; test: Antiarthritic activity in Lewis rat model of Freund's incomplete adjuvant-induced arthritis assessed as inhibition of bone resorption at 0.3 to 3 mg/kg, po bid administered for 7 days at 12 hrs interval starting from day 10 to day 16 post-immunization by microscopic analysis relative to control; type: functional; set-up: scale not given: the % may be the effect or the level left; settings: dose 0.3-3 mg/kg, time 7 day
Summary of the method: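 Female Lewis rats with established collagen-induced arthritis dosed orally twice daily for 7 days at 0.3, 1 and 3 mg/kg, starting day 10 after second collagen immunization. Joint histopathology scored for pannus formation, cartilage damage, bone resorption and periosteal bone formation; ED50 derived. n = 8/treatment group, n = 4 normal controls.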

[14] = Inhibition of PI3Kdelta in rat whole blood assessed as reduction in anti-IgD induced B-cell activation by measuring decrease in CD86 surface expression by flow cytometry analysis
[15] = species on record: Rattus norvegicus; test: as above

Sequence of Phosphatidylinositol 4,5-bisphosphate 3-kinase catalytic subunit gamma isoform (P48736 whole entry, canonical isoform): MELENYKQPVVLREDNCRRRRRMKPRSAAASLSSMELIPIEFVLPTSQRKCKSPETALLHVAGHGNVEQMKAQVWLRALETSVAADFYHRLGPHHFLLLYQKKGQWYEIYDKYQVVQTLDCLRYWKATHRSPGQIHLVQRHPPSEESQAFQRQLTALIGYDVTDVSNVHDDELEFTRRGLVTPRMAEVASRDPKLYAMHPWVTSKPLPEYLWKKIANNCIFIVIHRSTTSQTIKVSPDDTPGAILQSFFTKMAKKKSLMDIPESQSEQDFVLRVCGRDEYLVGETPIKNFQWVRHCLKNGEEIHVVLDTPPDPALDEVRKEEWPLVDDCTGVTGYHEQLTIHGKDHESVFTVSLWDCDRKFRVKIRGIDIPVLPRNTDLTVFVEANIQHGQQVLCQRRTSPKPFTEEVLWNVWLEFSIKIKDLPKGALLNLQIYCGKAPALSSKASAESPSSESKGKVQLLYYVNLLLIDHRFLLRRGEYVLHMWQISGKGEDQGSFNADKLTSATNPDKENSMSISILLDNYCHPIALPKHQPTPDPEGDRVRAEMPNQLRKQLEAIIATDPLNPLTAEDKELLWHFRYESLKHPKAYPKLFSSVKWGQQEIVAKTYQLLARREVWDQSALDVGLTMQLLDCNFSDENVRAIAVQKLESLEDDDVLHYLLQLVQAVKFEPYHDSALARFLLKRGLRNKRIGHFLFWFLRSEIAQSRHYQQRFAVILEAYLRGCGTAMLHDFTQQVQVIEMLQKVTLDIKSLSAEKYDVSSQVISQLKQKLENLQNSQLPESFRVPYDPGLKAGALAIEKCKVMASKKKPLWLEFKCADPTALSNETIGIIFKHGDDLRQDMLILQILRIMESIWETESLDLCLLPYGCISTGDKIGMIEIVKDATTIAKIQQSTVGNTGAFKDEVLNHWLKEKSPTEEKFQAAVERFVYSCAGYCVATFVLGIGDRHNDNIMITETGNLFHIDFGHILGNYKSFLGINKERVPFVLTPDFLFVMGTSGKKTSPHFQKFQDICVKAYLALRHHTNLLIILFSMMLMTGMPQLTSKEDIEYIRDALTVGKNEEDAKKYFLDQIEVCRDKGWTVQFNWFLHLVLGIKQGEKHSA

clearance [1]: 0.43 L/h/kg
EC50 [2]: 1 nM
half-life at 100 ug/ml [3]: 20 h
Time [4]: 3.1 h
EC50 [5]: 0.31 nM
EC50 [6]: 581 nM
bioavailability [7]: 57%
Vd [8]: 1.03 L/kg
MRT [9]: 2.01 h
Vd [10]: 1.21 L/kg
half-life [11]: 2.89 h
EC50 [12]: 2.4 nM
EC50 [14]: 1.6 nM
EC90 [15]: 31.5 nM
SMILES: N#Cc1c(N)nc(N)nc1N[C@H](c1nc2c(F)ccc(Cl)c2c(=O)n1-c1cccnc1)C1CC1 [GS-9901]
Activity [13]: 50%
